Source: ChEMBL document CHEMBL2021771, “Synthesis and biological activity of 2-aminothiazoles as novel inhibitors of PGE2 production in cells” (Bioorg Med Chem Lett, 2012)
Calls of active or inactive are those of the source. The rule behind the calls is not given here.

Assays:
[1] = (§1) Inhibition of IL-1beta-induced PGE2 production in human HCA-7 cells at 1 uM after 72 hrs by EIA; type: functional; conditions: HCA-7, 72 h
Method in brief: (§2)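 Screen of HCA-7 cells at 1 μM compound (DMSO) with 10 ng/ml IL-1β in serum-free medium for 72 h, after overnight DMEM/10% FBS culture and 18 h serum starvation. Supernatant PGE2 quantified by EIA, expressed as % reduction of PGE2 level ± SD, n = 3.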

SW837 = assay: Antitumor activity against human SW837 cells xenografted in mouse at 200 mg/kg for 5 days relative to control; type: functional
A549 = assay: Antitumor activity against human A549 cells xenografted in mouse at 100 mg/kg for 10 days relative to control; type: functional
[2] = Antitumor activity against human HCA-7 cells xenografted in mouse at 200 mg/kg for 5 days relative to control; type: functional
[3] = biological target: T1, Prostaglandin G/H synthase 2 (Homo sapiens, UniProt P35354); assay: Inhibition of COX2 by fluorescence assay
T1 sequence (P35354 whole entry): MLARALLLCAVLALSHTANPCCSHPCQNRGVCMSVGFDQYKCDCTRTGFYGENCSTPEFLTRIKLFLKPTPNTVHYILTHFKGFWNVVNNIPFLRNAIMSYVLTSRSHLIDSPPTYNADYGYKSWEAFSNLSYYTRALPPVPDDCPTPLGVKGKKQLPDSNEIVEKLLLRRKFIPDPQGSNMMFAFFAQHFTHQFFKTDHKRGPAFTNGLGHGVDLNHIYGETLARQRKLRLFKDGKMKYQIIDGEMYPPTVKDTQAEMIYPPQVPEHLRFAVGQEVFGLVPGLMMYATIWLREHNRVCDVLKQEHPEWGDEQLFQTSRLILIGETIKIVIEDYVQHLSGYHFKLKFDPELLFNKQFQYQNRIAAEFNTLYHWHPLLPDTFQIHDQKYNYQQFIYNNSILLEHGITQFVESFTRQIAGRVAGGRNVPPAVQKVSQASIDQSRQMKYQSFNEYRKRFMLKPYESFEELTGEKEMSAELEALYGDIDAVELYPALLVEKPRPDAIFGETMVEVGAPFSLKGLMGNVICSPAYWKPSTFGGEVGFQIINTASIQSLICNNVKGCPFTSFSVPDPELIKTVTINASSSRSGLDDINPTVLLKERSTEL

[4] = Inhibition of IL-1beta-induced PGE2 production in human HCA-7 cells after 72 hrs by EIA; type: functional, cell-based; conditions: HCA-7, 72 h
Method in brief: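 HCA-7 cells seeded and incubated overnight in DMEM/10% FBS, then serum-starved 18 h. Stimulated with 10 ng/ml IL-1β plus increasing compound concentrations (DMSO) in serum-free medium for 72 h. Supernatant PGE2 measured by EIA.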

[5] = biological target: T2, Prostaglandin G/H synthase 2 (Homo sapiens) (UniProt P35354); conditions: at 5 µM
T2 sequence (whole entry): T1 sequence (P35354 whole entry)

HCA-7 = assay: as §1; type: functional; method in brief: as §2

SMILES | inhibition at 1 µM [1] [%] | IC50 [3] [nM] | inhibition [5] [%] | also measured
CC(=O)c1sc(Nc2ccccc2)nc1C | 29.9 | – | – | –
Clc1ccc(-c2csc(Nc3cccc4ccccc34)n2)cc1 | 51.4 | – | – | –
Clc1ccc(-c2csc(Nc3ccc(Oc4ccccc4)cc3)n2)cc1 | 75.5 | > 10000 | 32.1 | T/C (SW837): 40%; T/C (A549): 38%; T/C [2]: 61%; EC50 [4]: 280 nM
CCc1sc(Nc2ccc(OC)cc2)nc1C | 94.4 | > 5000 | 49.3 | EC50 [4]: 320 nM
COc1ccc(Nc2nc(C)c(C(C)=O)s2)cc1 | 58.5 | – | – | –
Clc1ccc(-c2csc(Nc3ccc4c(c3)OCO4)n2)cc1 | 94.2 | 840 | 68.8 | –
COc1ccc(Nc2nc(-c3ccc(OC)cc3)cs2)cc1 | 73.6 | 1370 | 66.8 | –
COc1ccc(-c2csc(Nc3ccc(C)cc3)n2)cc1 | 91.5 | 810 | 73.1 | –
COc1cccc(-c2csc(Nc3ccc4c(c3)OCO4)n2)c1 | 94.4 | 920 | 86 | –
CC(=O)c1sc(Nc2ccc(Oc3ccccc3)cc2)nc1C | 87.9 | > 5000 | 28.9 | –
COc1cccc(Nc2nc(-c3ccc(Cl)cc3)cs2)c1 | 78.3 | 1390 | 55.1 | –
Cc1nc(Nc2ccc(Oc3ccccc3)cc2)sc1C(C)O (stereo not given) | 80.4 | > 5000 | – | EC50 [4]: 90 nM
COc1ccc(Nc2nc(-c3ccc(C)cc3)cs2)cc1 | 37.3 | – | – | –
COc1ccc(Nc2nc(-c3ccccc3)c(C(=O)c3ccccc3)s2)cc1 | – | – | – | inhibition (HCA-7): inactive
COc1ccc(-c2csc(Nc3ccc4c(c3)OCO4)n2)cc1 | 96.2 | 910 | 94.4 | –
c1ccc(Oc2ccc(Nc3nc(-c4ccccc4)cs3)cc2)cc1 | 79.6 | > 5000 | 31 | EC50 [4]: 330 nM
O=C(c1ccccc1)c1sc(Nc2ccc3c(c2)OCO3)nc1-c1ccccc1 | – | – | – | inhibition (HCA-7): inactive
c1ccc(Oc2ccc(Nc3nc(-c4ccc(C5CCCCC5)cc4)cs3)cc2)cc1 | 41.6 | – | – | –

SMILES | inhibition at 1 µM [1] [%] | IC50 [3] [nM] | inhibition [5] [%] | also measured
N#Cc1ccc(Nc2nc(-c3ccc(Cl)cc3)cs2)cc1 | 23.1 | – | – | –
COc1ccc(Nc2nc(-c3ccc(Cl)cc3)c(C)s2)cc1 | 89.3 | > 5000 | 12 | –
Fc1ccc(-c2csc(Nc3ccc(Oc4ccccc4)cc3)n2)cc1 | 87.9 | > 5000 | 43.4 | EC50 [4]: 120 nM
CC(=O)c1sc(Nc2ccc(C#N)cc2)nc1C | 22.4 | – | – | –
COc1ccccc1-c1csc(Nc2ccc3c(c2)OCO3)n1 | 89 | 930 | 91.3 | –
c1ccc(-c2csc(Nc3ccc4c(c3)OCO4)n2)cc1 | 98.2 | 410 | 114 | –
COc1cccc(-c2csc(Nc3ccc(Oc4ccccc4)cc3)n2)c1 | 88.9 | > 5000 | 40.3 | EC50 [4]: 290 nM
N#Cc1ccc(Nc2nc(-c3ccccc3)c(C(=O)c3ccccc3)s2)cc1 | – | – | – | inhibition (HCA-7): inactive
c1ccc(Oc2ccc(Nc3nc(-c4ccc5ccccc5c4)cs3)cc2)cc1 | 53.5 | – | – | –
CC(=O)c1sc(Nc2ccc3c(c2)OCO3)nc1C | 25.3 | – | – | –
O=C(c1ccccc1)c1sc(Nc2ccc(Oc3ccccc3)cc2)nc1-c1ccccc1 | 42 | – | – | –
Clc1ccccc1-c1csc(Nc2ccc3c(c2)OCO3)n1 | 85.9 | 910 | 84.8 | –
COc1ccccc1-c1csc(Nc2ccc(Oc3ccccc3)cc2)n1 | 82 | > 5000 | 38.9 | EC50 [4]: 180 nM
Clc1ccc(-c2csc(Nc3ccccc3)n2)cc1 | 51 | – | – | –
COc1ccc(Nc2nc(-c3ccc(C)c(C)c3)cs2)cc1 | 73.9 | 1200 | 69.3 | –
COc1ccc(-c2csc(Nc3ccc(Oc4ccccc4)cc3)n2)cc1 | 80.4 | > 5000 | 40.8 | EC50 [4]: 240 nM
CN(c1ccc(O)cc1)c1nc(-c2ccc(Cl)cc2)cs1 | 85.8 | 1080 | 84.2 | –
CCc1sc(Nc2ccc(Oc3ccccc3)cc2)nc1C | 87.1 | > 5000 | 41.3 | –
